From ChEMBL document CHEMBL1165965, “Synthesis and structure-activity relationships of 1,2,3,4-tetrahydropyrido[2,3-b]pyrazines as potent and selective inhibitors of the anaplastic lymphoma kinase” (Bioorg Med Chem, 2010)

Assays:
[1] = molecular target: Wee1-like protein kinase 2 (Homo sapiens) (UniProt P0C1S8); test: Inhibition of WEE2 at 1 uM
[2] = test system: T1, Receptor-type tyrosine-protein kinase FLT3 (Homo sapiens), P36888 [K663Q]; test: Inhibition of FLT3 K663Q mutant at 1 uM
T1 sequence (whole entry): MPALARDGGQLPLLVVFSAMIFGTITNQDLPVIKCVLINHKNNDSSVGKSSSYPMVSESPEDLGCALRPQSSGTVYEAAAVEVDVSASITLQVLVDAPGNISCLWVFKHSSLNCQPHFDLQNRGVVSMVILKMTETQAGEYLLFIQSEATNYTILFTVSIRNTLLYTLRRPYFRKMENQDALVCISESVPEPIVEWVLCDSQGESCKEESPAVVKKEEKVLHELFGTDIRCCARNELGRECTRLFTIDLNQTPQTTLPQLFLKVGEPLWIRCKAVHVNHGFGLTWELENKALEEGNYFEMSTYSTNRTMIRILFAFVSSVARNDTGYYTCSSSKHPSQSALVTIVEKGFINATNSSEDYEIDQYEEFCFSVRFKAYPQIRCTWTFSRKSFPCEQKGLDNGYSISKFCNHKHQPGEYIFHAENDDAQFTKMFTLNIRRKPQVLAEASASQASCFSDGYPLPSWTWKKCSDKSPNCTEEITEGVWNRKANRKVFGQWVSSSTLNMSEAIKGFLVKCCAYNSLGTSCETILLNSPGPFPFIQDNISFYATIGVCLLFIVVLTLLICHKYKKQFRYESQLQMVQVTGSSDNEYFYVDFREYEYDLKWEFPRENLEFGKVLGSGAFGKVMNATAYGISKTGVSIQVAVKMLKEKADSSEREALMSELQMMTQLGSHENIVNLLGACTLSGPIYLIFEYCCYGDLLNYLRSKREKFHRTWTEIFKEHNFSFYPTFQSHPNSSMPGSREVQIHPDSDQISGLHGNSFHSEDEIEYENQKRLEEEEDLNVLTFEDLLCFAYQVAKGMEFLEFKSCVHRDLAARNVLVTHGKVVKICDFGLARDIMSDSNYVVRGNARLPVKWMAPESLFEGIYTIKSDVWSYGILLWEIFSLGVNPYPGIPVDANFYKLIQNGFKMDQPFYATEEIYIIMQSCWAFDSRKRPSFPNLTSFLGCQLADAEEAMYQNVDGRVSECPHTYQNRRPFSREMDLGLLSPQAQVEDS

[3] = molecular target: T2, Testis-specific serine/threonine-protein kinase 1 (Homo sapiens) (UniProt Q9BXA7); test: Inhibition of TSSK1B at 1 uM
T2 sequence (whole entry): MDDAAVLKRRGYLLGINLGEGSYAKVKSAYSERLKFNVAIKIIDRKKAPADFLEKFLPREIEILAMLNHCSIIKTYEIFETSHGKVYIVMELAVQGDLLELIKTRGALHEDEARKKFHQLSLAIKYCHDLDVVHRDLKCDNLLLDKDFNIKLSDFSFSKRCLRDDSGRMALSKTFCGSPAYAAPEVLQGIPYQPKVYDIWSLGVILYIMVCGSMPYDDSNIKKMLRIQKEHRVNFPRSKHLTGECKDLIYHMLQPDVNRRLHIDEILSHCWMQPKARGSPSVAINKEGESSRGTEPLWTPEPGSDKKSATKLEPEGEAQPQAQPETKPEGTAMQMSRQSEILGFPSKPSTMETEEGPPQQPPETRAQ

[4] = molecular target: T3, Serine/threonine-protein kinase Chk1 (Homo sapiens) (UniProt O14757); test: Inhibition of CHEK1 at 1 uM
T3 sequence (whole entry): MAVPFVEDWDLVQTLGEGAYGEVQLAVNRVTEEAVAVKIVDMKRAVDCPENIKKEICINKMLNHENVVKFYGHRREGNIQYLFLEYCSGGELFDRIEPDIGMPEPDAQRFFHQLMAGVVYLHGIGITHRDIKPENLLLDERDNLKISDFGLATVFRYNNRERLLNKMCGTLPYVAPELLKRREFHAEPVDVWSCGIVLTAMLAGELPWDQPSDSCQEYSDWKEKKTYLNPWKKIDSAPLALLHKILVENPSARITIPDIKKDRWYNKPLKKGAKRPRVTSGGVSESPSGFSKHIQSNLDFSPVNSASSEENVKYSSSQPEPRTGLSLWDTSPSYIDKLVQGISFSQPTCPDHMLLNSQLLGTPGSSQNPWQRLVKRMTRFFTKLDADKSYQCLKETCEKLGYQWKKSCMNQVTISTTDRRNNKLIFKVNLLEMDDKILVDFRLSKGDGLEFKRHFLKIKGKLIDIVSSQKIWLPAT

[5] = molecular target: Interferon-induced, double-stranded RNA-activated protein kinase (Homo sapiens) (UniProt P19525); test: Inhibition of PRKR at 1 uM
[6] = molecular target: T4, MAP/microtubule affinity-regulating kinase 4 (Homo sapiens) (UniProt Q96L34); test: Inhibition of MARK4 at 1 uM
T4 sequence (whole entry): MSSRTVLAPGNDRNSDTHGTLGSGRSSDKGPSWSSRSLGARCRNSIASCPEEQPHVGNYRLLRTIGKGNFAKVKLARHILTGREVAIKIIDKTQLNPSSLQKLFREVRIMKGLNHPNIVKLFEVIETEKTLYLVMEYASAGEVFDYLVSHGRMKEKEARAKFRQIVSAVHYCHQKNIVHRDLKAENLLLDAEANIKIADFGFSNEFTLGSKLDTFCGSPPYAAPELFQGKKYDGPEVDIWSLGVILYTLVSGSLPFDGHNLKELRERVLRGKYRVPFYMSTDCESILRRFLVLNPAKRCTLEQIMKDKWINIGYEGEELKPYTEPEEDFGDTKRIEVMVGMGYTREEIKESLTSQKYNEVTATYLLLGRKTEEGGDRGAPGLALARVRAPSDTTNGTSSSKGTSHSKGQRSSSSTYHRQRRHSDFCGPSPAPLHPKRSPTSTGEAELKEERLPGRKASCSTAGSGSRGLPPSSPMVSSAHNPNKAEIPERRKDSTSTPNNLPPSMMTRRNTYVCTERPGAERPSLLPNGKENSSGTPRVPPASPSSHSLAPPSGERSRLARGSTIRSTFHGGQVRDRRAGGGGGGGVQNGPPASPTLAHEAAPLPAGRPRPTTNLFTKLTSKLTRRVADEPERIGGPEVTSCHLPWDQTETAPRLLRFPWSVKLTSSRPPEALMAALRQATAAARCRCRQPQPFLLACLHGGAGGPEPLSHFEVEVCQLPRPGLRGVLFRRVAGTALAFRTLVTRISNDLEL
In short: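 Kinase-panel screen using KINOMEscan technology, with 250–400 kinases per panel. Each compound was tested at a single concentration, and inhibition of each kinase was recorded. Selectivity was summarised as S(90), the fraction of kinases inhibited by more than 90%.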

Chain of Interferon-induced, double-stranded RNA-activated protein kinase (Homo sapiens) (P19525 whole entry): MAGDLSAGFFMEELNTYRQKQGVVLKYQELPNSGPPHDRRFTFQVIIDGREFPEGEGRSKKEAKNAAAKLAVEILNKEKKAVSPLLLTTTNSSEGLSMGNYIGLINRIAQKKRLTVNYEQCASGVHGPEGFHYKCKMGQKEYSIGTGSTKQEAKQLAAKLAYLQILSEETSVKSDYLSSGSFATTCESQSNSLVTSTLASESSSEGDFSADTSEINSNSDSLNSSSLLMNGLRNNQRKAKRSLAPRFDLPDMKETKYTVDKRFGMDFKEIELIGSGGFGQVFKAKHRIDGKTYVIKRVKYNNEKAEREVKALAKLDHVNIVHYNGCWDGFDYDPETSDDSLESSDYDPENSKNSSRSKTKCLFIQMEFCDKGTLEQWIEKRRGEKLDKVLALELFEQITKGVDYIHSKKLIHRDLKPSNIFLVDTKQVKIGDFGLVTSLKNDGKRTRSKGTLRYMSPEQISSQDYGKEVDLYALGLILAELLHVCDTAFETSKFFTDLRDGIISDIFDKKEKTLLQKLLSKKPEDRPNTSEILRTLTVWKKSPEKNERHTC
Chain of Wee1-like protein kinase 2 (Homo sapiens) (P0C1S8 whole entry, looked up): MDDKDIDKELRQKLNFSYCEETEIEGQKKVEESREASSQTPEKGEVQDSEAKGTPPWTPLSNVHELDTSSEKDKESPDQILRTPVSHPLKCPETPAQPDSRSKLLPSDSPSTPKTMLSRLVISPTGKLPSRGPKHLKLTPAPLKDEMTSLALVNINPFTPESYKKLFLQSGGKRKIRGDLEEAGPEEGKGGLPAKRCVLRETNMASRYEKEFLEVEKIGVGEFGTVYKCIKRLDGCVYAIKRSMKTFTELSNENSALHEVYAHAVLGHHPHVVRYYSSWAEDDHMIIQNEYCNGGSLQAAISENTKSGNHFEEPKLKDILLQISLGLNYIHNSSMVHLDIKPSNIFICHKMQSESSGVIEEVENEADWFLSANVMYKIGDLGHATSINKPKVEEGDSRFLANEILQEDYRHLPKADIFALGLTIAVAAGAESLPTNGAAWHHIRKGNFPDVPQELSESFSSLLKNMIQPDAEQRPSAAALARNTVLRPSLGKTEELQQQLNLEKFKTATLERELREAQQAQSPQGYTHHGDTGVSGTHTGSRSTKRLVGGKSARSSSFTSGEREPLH

SMILES | inhibition [1] [%] | inhibition [2] [%] | inhibition [3] [%] | inhibition [4] [%] | inhibition [5] [%] | inhibition [6] [%]
CN1CCN(c2ccc(-c3cnc4c(c3)N(Cc3cc(Cl)ccc3Cl)CCN4)cn2)CC1 | < 50 | 93 | < 50 | < 50 | < 50 | < 50
CN1CCN(c2ccc(-c3cnc4c(c3)N(Cc3cc(Cl)ccc3C(F)(F)F)CCN4)cn2)CC1 | < 50 | 92 | < 50 | < 50 | < 50 | < 50
CN1CCN(c2ccc(-c3cnc4c(c3)N(Cc3c(F)ccc(F)c3Cl)CCN4)cn2)CC1 | < 50 | 70 | < 50 | < 50 | < 50 | < 50
O=C(c1ccc(-c2cnc3c(c2)N(Cc2cc(Cl)ccc2C(F)(F)F)CCN3)cc1)N1CCC(N2CCCC2)CC1 | – | – | – | – | < 50 | < 50
COC1CCN(C(=O)c2ccc(-c3cnc4c(c3)N(Cc3cc(Cl)ccc3C(F)(F)F)CCN4)cc2)CC1 | – | – | – | – | < 50 | < 50
FC(F)(F)c1ccc(Cl)cc1CN1CCNc2ncc(-c3ccnc(N4CCNCC4)c3)cc21 | < 50 | 98 | < 50 | < 50 | < 50 | < 50
CN1CCN(c2ccc(-c3cnc4c(c3)N(Cc3cc(F)ccc3F)CCN4)cn2)CC1 | < 50 | 80 | < 50 | < 50 | < 50 | < 50
O=C(c1ccc(-c2cnc3c(c2)N(Cc2cc(Cl)ccc2C(F)(F)F)CCN3)cc1)N1CCCCC1 | – | – | – | – | < 50 | < 50
CC(=O)N1CCN(c2cc(-c3cnc4c(c3)N(Cc3cc(Cl)ccc3C(F)(F)F)CCN4)ccn2)CC1 | < 50 | 93 | < 50 | < 50 | < 50 | < 50
O=C(O)c1ccc(-c2cnc3c(c2)N(Cc2cc(Cl)ccc2C(F)(F)F)CCN3)cc1 | – | – | – | – | < 50 | < 50
